KCNK3 block: human KCNK3 channel inhibition, primary screen; O14649; CHO-KCNK3 thallium flux, FluxOR fluorescence; stronger effect = lower value; B-score at 10 µM; hit rate 0.84% among 340,000;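 active = B-score under library mean minus 4 SD, starting fluorescence ratio at most library mean plus 5 SD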;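 note: more negative B-score means stronger inhibition of thallium flux through KCNK3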
Target sequence (O14649 whole entry, looked up): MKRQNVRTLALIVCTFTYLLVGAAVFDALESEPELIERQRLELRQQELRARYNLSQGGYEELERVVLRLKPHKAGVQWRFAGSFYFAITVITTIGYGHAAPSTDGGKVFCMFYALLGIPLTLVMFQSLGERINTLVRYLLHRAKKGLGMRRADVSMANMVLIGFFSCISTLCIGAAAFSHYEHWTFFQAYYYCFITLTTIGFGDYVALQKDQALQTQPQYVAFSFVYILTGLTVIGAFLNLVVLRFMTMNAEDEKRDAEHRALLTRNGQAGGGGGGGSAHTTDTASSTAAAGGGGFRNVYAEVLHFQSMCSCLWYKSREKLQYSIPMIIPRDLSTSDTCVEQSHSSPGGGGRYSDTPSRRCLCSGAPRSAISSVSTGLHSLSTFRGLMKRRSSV
KCNK9 block: inhibitors of human KCNK9 two-pore domain potassium channel | Q9NPC2 | HEK293 KCNK9, FluxOR thallium flux fluorescence; stronger effect = lower value | B-score at 10 µM | hit rate 1.2% among 310,000;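 active = ratio B-score over 3 SD below the library mean, with starting fluorescence within 5 SD of its mean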;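 note: negative B-score means less thallium flux so channel inhibition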
hERG rescue: hERG (human) protection from proarrhythmic block; Q12809; CHO-hERG, FluxOR thallium flux, dofetilide IC70 present; activation (rescue from dofetilide block), less the hit threshold, % at 10 µM; hit rate 0.51% among 310,000; AID 1511;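 active = activation above the mean of controls blocked by dofetilide plus 5 SD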;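 note: thallium influx through hERG after potassium depolarization seen as dye fluorescence rise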
KCNQ1 inh: inhibitors of human KCNQ1 potassium channel; B-score at 10 µM; CHO-K1 KCNQ1, FluxOR thallium flux fluorescence; stronger effect = higher value; AID 2642; hit rate 1.3% among 310,000;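 active = compounds whose thallium flux B-score, printed positive for inhibition, exceeds three library SD while starting fluorescence stays within three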;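 note: channel opened by potassium depolarization with thallium stimulus after 20 min compound exposure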
KCNQ1 pot: human KCNQ1 channel potentiation or activation; hit rate 0.35% among 310,000; AID 2648; CHO-K1 KCNQ1, thallium flux FluxOR fluorescence; stronger effect = higher value; P51787; B-score at 10 µM;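 active = fluorescence ratio B-score, a plate-corrected score, at least three library SD, with initial intensity B-score within 5 SD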
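assay system = CHO-K1 cells stably expressing KCNQ1 | medium = assay buffer, equal DMSO in all wells | timing = 37 °C overnight plating, 90-min dark dye load, 20-min compound pretreatment | measured by = kinetic FluxOR thallium fluorescence, 10-s 1-Hz baseline, 110-s post-stimulus read | measure = fluorescence change relative to baseline, converted to B score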
KCNK9 block conf: human KCNK9 inhibitor confirmation. inhibition, % at 10 µM. shares compounds with KCNK9 block. AID 492992. hit rate 43% among 4,900. HEK293 KCNK9 cells, FluxOR thallium flux fluorescence;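 active = thallium signal inhibited by more than 5 SD of the compound-free buffer control wells, on both duplicate plates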;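 note: 0% = assay buffer control wells without compound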
Kir21 sel: selectivity of KCNK9 modulators against mouse Kir2.1; inhibition, % at 10 µM; shares compounds with KCNK9 block; hit rate 4% among 4,900; Kir2.1 cells, FluxOR thallium flux fluorescence;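 active = thallium signal drop more than 5 SD beyond the mean of the no-compound control wells, seen in both duplicate plates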;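 note: signal is fluorescence rise after thallium addition divided by baseline fluorescence; plate controls were assay buffer only for no effect and full block by chlorpromazine control for full effect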
KCNK9 uninduced: second check of KCNK9 modulator effects in non-induced HEK293 cells; FluxOR thallium flux; shares compounds with KCNK9 block; hit rate 40% among 4,900; inhibition, % at 10 µM;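 active = thallium signal drop beyond 5 SD of the untreated control mean, on both duplicate plates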;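 note: plate controls were buffer only IC0 wells for no effect and SID17386958 at its maximal inhibitory level for full effect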
Starred values were filed as active, the others as inactive; i = inactive; . = no result given. Most compounds without a hit are left out; they make up all but 3.1% or so of the library.

SMILES	KCNK3 block	KCNK9 block	hERG rescue	KCNQ1 inh	KCNQ1 pot	KCNK9 block conf	Kir21 sel	KCNK9 uninduced
O=c1[nH]c(=S)[nH]c2nc(-c3ccccc3)cnc12	i	i	-8.6	i	i	.	.	.
COc1ccc(-c2cc(C(=O)Nc3cccc(S(=O)(=O)NCc4ccco4)c3)c3ccccc3n2)cc1OC	i	i	-12.4	i	i	.	.	.
O=C(NC(=S)NCCC1=CCCCC1)c1ccccc1Br	i	i	1.1	i	i	i	i	i
CC(=O)N1CC(c2ccccc2)C(c2ccc(Cl)cc2)=N1 (centres undefined)	i	-8.95*	-7.0	i	i	i	i	i
NS(=O)(=O)c1ccc(CNC(=O)C2CCCN2C(=O)c2cccs2)cc1 (centres undefined)	i	.	.	.	.	.	.	.
O=C(Nc1nc(-c2cc(Cl)sc2Cl)cs1)c1ccccc1	i	-9.47*	-7.1	i	i	33.5%*	i	i
CC(C)COc1ccc(CSCCNC(=S)Nc2ccccc2)cc1	i	i	-16.3	9*	i	i	i	i
COc1ccc(OC)c(Nc2cc(-c3ccccc3)nc(N)n2)c1	.	-8.22*	-11.0	i	i	32.5%*	i	i
Cc1cccc(/C=N/n2c(COc3ccccc3)n[nH]c2=S)c1	i	-8.98*	1.0	i	14*	i	i	i
CCCOc1ccc2c3c(c(=O)oc2c1OCCC)CCCC3	i	-12.5*	-5.8	i	i	74.5%*	i	31.0%*
O=C(CN1CCN(c2ccccc2)CC1)Nc1ccc2c(c1)CCC2	i	i	-9.8	i	i	i	i	i
COc1ccc2cc1Oc1ccc(cc1)C[C@H]1c3c(cc(OC)c4c3Oc3c(ccc5c3[C@H](C2)N(C)CC5)O4)CCN1C	i	.	.	.	.	.	.	.
CC(C)OC(=O)CSc1nc(Cc2cccs2)nc2ccccc12	i	-11.9*	-15.7	i	i	54.0%*	45.0%*	32.5%*
CCOC(=O)c1c(NC(=O)CN2C(=O)NC3(CCCC3)C2=O)sc(C)c1CC	i	i	-8.8	i	i	.	.	.
C/C(=N\NC(=O)c1nn(C)c(C)c1Br)c1ccc(NC(=O)c2ccccc2F)cc1	i	-11.6*	-15.1	i	i	63.5%*	i	26.0%*
O=C(COc1ccccc1)N(Cc1ccco1)c1ccc(O)cc1	i	i	-1.7	i	i	.	.	.
O=C(/C=C/c1ccccc1)NC(NC(=S)Nc1ccc(Cl)cc1Cl)C(Cl)(Cl)Cl (centres undefined)	i	i	-12.8	i	i	i	i	i
Cc1cccc(C(C)C)c1NC(=O)COC(=O)CNS(=O)(=O)c1ccccc1	i	i	-18.6	i	i	.	.	.
CN(CC(=O)Nc1cc(S(=O)(=O)N2CCCC2)ccc1Cl)Cc1nc2ccccc2c(=O)[nH]1	i	.	.	.	.	.	.	.
CCOC(=O)c1c(-c2cccs2)csc1NC(=O)COC(=O)c1c(C)noc1C	-8.9*	i	-17.0	i	i	i	i	i
Cc1nc2cc(-c3ccccc3)nn2c(N)c1-c1ccccc1	i	.	.	.	.	.	.	.
Cc1ccc2c(c1)N(CCC(=O)NC1CCCCC1C)C(=O)CO2 (centres undefined)	i	i	-9.2	i	i	i	i	i
NNC(=O)c1ccc(Cn2cc(Cl)cn2)cc1	i	i	-3.1	i	i	.	.	.
Cc1cccc(NC(=S)NC(=O)C(c2ccccc2)c2ccccc2)n1	i	i	-6.2	i	i	.	.	.
COC(=O)c1c(NC(=O)Cn2nc(C(F)F)cc2C(F)F)sc(C)c1C	i	i	-6.1	i	i	.	.	.
SMILES	KCNK3 block	KCNK9 block	hERG rescue	KCNQ1 inh	KCNQ1 pot	KCNK9 block conf	Kir21 sel	KCNK9 uninduced
CC1=CC2=NC(=O)/C(=C\c3cccn3CCOc3ccccc3)C(=N)N2O1	i	i	-4.0	i	i	.	.	.
Cc1ccc(C(=O)Nc2ccc(C(=O)N3CCCCC3)cc2)o1	i	i	-8.6	i	i	.	.	.
CCOc1cc(/C=N/Nc2cccc(C(=O)O)c2)ccc1OCC(=O)N1CCCCC1	i	.	.	.	.	.	.	.
COCCn1nnnc1C(c1cccs1)N1CCN(c2cccc(C(F)(F)F)c2)CC1 (centres undefined)	i	-14.1*	-5.9	i	i	59.0%*	i	39.5%*
Cc1ccc(NC(=O)CCC(=O)NNC(=O)COc2ccc([N+](=O)[O-])cc2)c(C)c1	i	i	-3.2	i	i	.	.	.
O=C(c1ccc(F)c(S(=O)(=O)N2CCOCC2)c1)N1CCc2ccccc21	i	i	-6.0	i	i	i	i	i
NC(=O)C1CCN(Cc2cccc(OCc3ccccc3)c2)CC1	i	i	-0.3	i	i	.	.	.
O=C(C/C=N/OCc1ccccc1F)c1cnc(-c2ccc(Cl)cc2)s1	i	i	-8.2	i	i	i	i	i
COc1cccc(C(=O)CC(=O)C(=O)Nc2cc(OC)ccc2OC)c1	i	i	-4.8	i	i	.	.	.
CCOc1ccc(OCc2ccc(C(=O)N3CCCC(C)C3)cc2)cc1 (centres undefined)	i	i	0.0	i	i	i	i	i
Cc1ccc(NC(=O)c2cc(-c3ccccc3)nn2-c2ccccc2)cc1	i	i	-0.9	i	i	i	i	i
COC(=O)C1=C(C(=O)OC)[C@]2([C@H]3CC=CCN[C@@H](Cc4ccccc4)C(=O)N3Cc3ccccc3)C=C[C@H]1O2	i	.	.	.	.	.	.	.
O=C(Nc1cc(Sc2nc3ccccc3s2)cc([N+](=O)[O-])c1)c1ccccc1F	i	-9.03*	-20.4	i	i	32.0%*	i	30.5%*
CCc1[nH]nc(C(=O)NC2CCCN(Cc3ccccc3F)C2)c1C (centres undefined)	i	i	-11.5	i	i	.	.	.
COc1cc(CNCCO)cc(Br)c1OCc1ccccc1Cl	i	i	-16.8	i	i	.	.	.
Cc1cc(C(=O)COC(=O)CNC(=O)c2ccco2)c(C)n1Cc1ccco1	i	i	-6.8	i	i	.	.	.
COc1ccc(-c2cc(C(F)(F)F)n3ncc(C(=O)NCc4ccco4)c3n2)cc1	i	i	-5.9	i	i	.	.	.
O=C(N/N=C/c1cccnc1)c1cc2c(ccc3ccccc32)o1	i	i	-5.5	i	i	.	.	.
CC(NC(=O)COC(=O)c1cc(=O)c2ccccc2o1)c1ccccc1 (centres undefined)	i	.	.	.	.	.	.	.
CCOc1cc(CNC(C)(C)CO)cc(Br)c1OCc1ccc(Cl)cc1Cl	i	-8.72*	-27.7	i	i	55.0%*	53.0%*	33.5%*

Bioassay records (PubChem)
